Our source for the IC50 values is ChEMBL document CHEMBL1938234, “Cytotoxic and antimalarial azaphilones from Chaetomium longirostre” (J Nat Prod, 2011).

One test concerns Plasmodium falciparum. The experiment in a line: Antimalarial activity against multidrug-resistant Plasmodium falciparum K1 assessed as inhibition of [3H]-hypoxanthine incorporation. Type of test: functional, organism-based. In a few lines: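 In vitro culture of the K1 multidrug-resistant P. falciparum strain followed the Trager–Jensen method. Activity was scored by the Desjardins microculture radioisotope technique, reading [3H]-hypoxanthine uptake by the parasites. IC50 was taken as the concentration giving 50% reduction in parasite growth. Dihydroartemisinin served as the reference standard.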

Another test relates to NCI-H187. Briefly: Cytotoxicity against human NCI-H187 cells by SRB assay. Type of test: functional, cell-based. (In general: Sulforhodamine B stains cellular protein and so reports cell mass.)
Another test relates to KB. The experiment in a line: Cytotoxicity against human KB cells by SRB assay. It counts as functional, cell-based.
Another test relates to MCF7. The experiment in a line: Cytotoxicity against human MCF7 cells by SRB assay. Type of test: functional, cell-based.
Setting [1] is: Plasmodium falciparum, K1, read-out: IC50.
Setting [2] is: Homo sapiens, NCI-H187, read-out: IC50.
[3] abbreviates: Homo sapiens, MCF7, read-out: IC50.

As a reminder, the IC50 is the concentration that inhibits the measured activity by half. For `C[C@H]1[C@@H](O)O[C@@H]2O[C@@]3(C)CC[C@H]4[C@H](C)CC[C@@H]1[C@@]24OO3` [ARTENIMOL], the IC50 with Plasmodium falciparum (setting [1]) was 4 nM.
As for `COc1cccc2c1C(=O)c1c(O)c3c(c(O)c1C2=O)C[C@@](O)(C(=O)CO)C[C@@H]3O[C@H]1C[C@H](N)[C@H](O)[C@H](C)O1` [DOXORUBICIN], the IC50 in the test on NCI-H187 (setting [2]) turned out to be 110 nM; in the test with KB, 330 nM; in the test with MCF7 (setting [3]) it was 2290 nM.
With `Cc1c2ccncc2c(C)c2c1[nH]c1ccccc12` [ELLIPTECINE], the figures for the IC50 in the test with NCI-H187 (setting [2]) and in the test with KB were 1820 nM and 1250 nM, respectively.
On to `CCC(C)CC(C)/C=C(C)/C=C/C(=O)[C@H]1C(=O)O[C@@]2(C)C(=O)C=C3C=C([C@H]4C(=O)C=CC[C@@H]4C)OC=C3[C@@H]12` (some centres not stated) [LONGIROSTRERONE C], for which the IC50 result in the test on NCI-H187 (nci-h187) is “Not Active”; in the test with KB it was 230 nM; in the test on Plasmodium falciparum (setting [1]), 620 nM; in the test with MCF7 (mcf7), “Not Active”.
As to `CCC(C)CC(C)/C=C(C)/C=C/C(=O)C1=C2C3=COC([C@H]4C(=O)C[C@H](O)C[C@@H]4C)=CC3=CC(=O)[C@@]2(C)OC1=O` (some centres not stated) [LONGIROSTRERONE D], the IC50 in the test on NCI-H187 (setting [2]) was 18400 nM; with KB it was 6380 nM; in the test on Plasmodium falciparum, “Not Active”; in the test on MCF7 (setting [3]), 38200 nM.
Consider `CCC(C)CC(C)/C=C(C)/C=C/C(=O)[C@H]1C(=O)O[C@@]2(C)C(=O)C=C3C=C([C@H]4C(=O)C[C@H](O)C[C@@H]4C)OC=C3[C@@H]12` (some centres not stated) [LONGIROSTRERONEA], for which the concentration for half-maximal inhibition (IC50) was found to be 3080 nM with NCI-H187 (setting [2]), 1040 nM in the test on KB, 630 nM in the test with Plasmodium falciparum (setting [1]) and 240 nM with MCF7 (setting [3]).
As for `CCC(C)CC(C)/C=C(C)/C=C/C(=O)C[C@H]1C2=COC([C@H]3C(=O)C[C@H](O)C[C@@H]3C)=CC2=CC(=O)[C@]1(C)O` (some centres not stated) [LONGIROSTRERONEB], the IC50 entry in the test on NCI-H187 (nci-h187) was “Not Active”; with KB, 1520 nM; with Plasmodium falciparum (setting [1]), 3730 nM; with MCF7 (mcf7), “Not Active”.
